The source of these data is ChEMBL document CHEMBL2040765, “Synthesis and anticancer activity of a series of norcantharidin analogues” (2012).

The term GI50 denotes the concentration at which growth is held to half of that of the control.

Holding throughout (type): functional
The nature of test [1]: Growth inhibition of human BE(2)-C cells after 72 hrs y MTT assay. The method, boiled down: (§1)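 Cells kept in DMEM with 10% FBS, 10 mM sodium bicarbonate, penicillin, streptomycin and 4 mM glutamine at 37 °C under 5% CO2. Log-phase cells were plated in duplicate at 2500–4000 cells/well. After 24 h, compound in medium was added; analogue stocks were 40 mM in DMSO. Growth was read after 72 h by MTT absorbance at 540 nm in dose-response testing.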

A further test concerns SW480. Description: Growth inhibition of human SW480 cells after 72 hrs y MTT assay. The following applies: SW480, 72 h. In short, it runs like this:
as §1

The next test concerns MCF7. As to the kind of experiment: Growth inhibition of human MCF7 cells after 72 hrs y MTT assay. The conditions noted are these: MCF7, 72 h. In short, it runs like this:
as §1
A general note: Formazan colour is commonly taken as a measure of viable cells.

The test system of the next test is A2780. As to the kind of experiment: Growth inhibition of human A2780 cells after 72 hrs y MTT assay. The following applies: A2780, 72 h. The method, boiled down: as §1
The subject of a further test is NCI-H460. Description: Growth inhibition of human H460 cells after 72 hrs y MTT assay. The following applies: NCI-H460, 72 h. In short, it runs like this: as §1
In the next test the test system is A-431. As to the kind of experiment: Growth inhibition of human A431 cells after 72 hrs y MTT assay. The following applies: A-431, 72 h. The method, boiled down: as §1
The subject of a further test is DU-145. As to the kind of experiment: Growth inhibition of human DU145 cells after 72 hrs y MTT assay. The conditions noted are these: DU-145, 72 h. The method, boiled down:
as §1

For another test, the system named is HT-29. Description: Growth inhibition of human HT-29 cells after 72 hrs y MTT assay. The following applies: HT-29, 72 h. In short, it runs like this:
as §1

A short description of test [2]: Growth inhibition of human SJ-G2 cells after 72 hrs y MTT assay. The conditions noted are these: SJ-G2, 72 h. In short, it runs like this: as §1

As to `C=CCO[C@@H]1OC(=O)[C@H]2[C@@H]1[C@@H]1CC[C@H]2O1`, the GI50 (in [1]; with SW480; with MCF7; in the test on A2780; in the test on NCI-H460; with A-431) was greater than 100 µM throughout. The same compound gave a GI50 with DU-145 greater than 100 µM.
With `C=CCO[C@H]1OC(=O)[C@H]2[C@@H]1[C@@H]1CC[C@H]2O1`, the GI50 in the test with MCF7, in the test with NCI-H460, in the test on A-431 and with DU-145 was greater than 100 µM throughout.
Consider `CCCCOC1OC(=O)[C@H]2[C@@H]1[C@@H]1CC[C@H]2O1` (single isomer, unassigned), for which the GI50 is 50 µM in the test with HT-29; 32 µM in test [2]; 93 µM in test [1]; greater than 100 µM in the test with SW480; greater than 100 µM with MCF7; greater than 100 µM in the test with A2780. Besides, the GI50 in the test with NCI-H460, in the test with A-431 and in the test on DU-145 was greater than 100 µM in each case.
As to `CC(C)(C)O[C@H]1OC(=O)[C@H]2[C@@H]1[C@@H]1CC[C@H]2O1`, the GI50 in the test with HT-29 is 52 µM; in [2], 48 µM; in [1], greater than 100 µM; with SW480, greater than 100 µM; in the test on MCF7, greater than 100 µM; with A2780, greater than 100 µM. For the same compound, the GI50 with NCI-H460, in the test with A-431 and in the test on DU-145 was greater than 100 µM in each case.
In the case of `CCCCCCO[C@@H]1OC(=O)[C@H]2[C@@H]1[C@@H]1CC[C@H]2O1`, the GI50 (in test [1]; in the test with SW480; in the test on MCF7; in the test on A2780; in the test on NCI-H460; in the test with A-431) was greater than 100 µM each time. The GI50 in the test with DU-145 was greater than 100 µM.
`CC(C)O[C@H]1OC(=O)[C@H]2[C@@H]1[C@@H]1CC[C@H]2O1`: the GI50 in the test on HT-29 is 19 µM; in [2] it was 21 µM; in test [1] it was 44 µM; with SW480, 94 µM; in the test with MCF7, greater than 100 µM; in the test on A2780, greater than 100 µM. Moreover, the GI50 with NCI-H460, in the test with A-431 and in the test with DU-145 was greater than 100 µM each time.
Consider `O=C1O[C@H](O)[C@@H]2[C@H]1[C@H]1CC[C@@H]2O1`, for which the GI50 in the test on HT-29 is 14 µM; in [2], 15 µM; in [1], 28 µM; in the test on SW480 it was greater than 100 µM; in the test on MCF7, greater than 100 µM; in the test with A2780 it was greater than 100 µM. Besides, the GI50 in the test with NCI-H460, in the test with A-431 and with DU-145 was greater than 100 µM in each case.
Take `O=C1O[C@H](OCCCOP(=O)(Oc2ccccc2)Oc2ccccc2)[C@@H]2[C@H]1[C@H]1CC[C@@H]2O1`: the GI50 with HT-29 was 40 µM; in test [2] it was 40 µM; in test [1] it was greater than 100 µM; in the test with SW480, greater than 100 µM; in the test with MCF7 it was greater than 100 µM; with A2780, greater than 100 µM. Besides, the GI50 with NCI-H460, in the test on A-431 and in the test with DU-145 was greater than 100 µM each time.
For `C/C=C/CO[C@@H]1OC(=O)[C@H]2[C@@H]1[C@@H]1CC[C@H]2O1`, the GI50 in the test on HT-29 is 31 µM; in test [2], 35 µM; in [1] it was 63 µM; in the test with SW480, greater than 100 µM; in the test on MCF7 it was greater than 100 µM; in the test with A2780, greater than 100 µM. The GI50 in the test on NCI-H460, in the test with A-431 and with DU-145 was greater than 100 µM each time.
For the compound `O=C1O[C@H](OC2CCCCC2)[C@@H]2[C@H]1[C@H]1CC[C@@H]2O1`, the GI50 is 45 µM with HT-29; 41 µM in test [2]; greater than 100 µM in test [1]; greater than 100 µM in the test with SW480; greater than 100 µM with MCF7; greater than 100 µM in the test with A2780. The GI50 in the test on NCI-H460, in the test with A-431 and with DU-145 was greater than 100 µM in each case.
